{"source": "ChEMBL document CHEMBL1687770", "about": "“Activity of a trisubstituted pyrrole in inhibiting sporozoite invasion and blocking malaria infection” (2010)", "key": {"[1]": {"system": "Plasmodium berghei", "test": "Inhibition of Plasmodium berghei NK65 motility up to 10 uM after 2 hrs", "format": "functional, organism-based", "method_in_brief": "(§1)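 Gliding assay. Slides were coated with anti-CSP MAb 3D11 (10 μg/ml). P. berghei NK65 sporozoites (1 × 10⁴/well) were added with compound at 0.5, 2 or 10 μM in DMEM with 3% BSA and incubated 2 h at 37°C. Wells were fixed with paraformaldehyde and blocked. Trails were stained with biotinylated 3D11 and streptavidin-FITC.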"}, "[2]": {"system": "Plasmodium berghei", "test": "Antimalarial activity against Plasmodium berghei NK65 infected in human HepG2 cells assessed as inhibition of sporozoite invasion after 1 hr", "format": "functional", "method_in_brief": "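HepG2 cells were infected with P. berghei NK65 sporozoites (5 × 10⁴/well) with compound at 0.5, 2 or 10 μM for 1 h at 37°C. Cells were fixed with 4% paraformaldehyde and double-stained to tell intracellular from extracellular sporozoites. Intracellular sporozoites were counted.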"}, "[3]": {"system": "Plasmodium berghei", "test": "Antimalarial activity against Plasmodium berghei NK65 infected in human HepG2 cells assessed as reduction of liver stage parasites level treated for 12 hrs measured 40 hrs after drug washout", "format": "functional, organism-based", "method_in_brief": "(§2)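 P. berghei NK65 sporozoites from mosquito salivary glands (5 × 10⁴/well) added to HepG2 cells seeded the day before in DMEM/10% FCS, with compound at 0.5, 2 or 10 μM. At 12 h p.i. the medium was replaced with compound-free medium. Liver stages at 40 h p.i. were stained with MAb 2E6 and FITC anti-mouse IgG and counted by fluorescence microscopy. At least three experiments, each in duplicate.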"}, "[4]": {"system": "Plasmodium berghei", "test": "Antimalarial activity against Plasmodium berghei NK65 infected in human HepG2 cells assessed as inhibition of transformation of sporozoites into liver stage at 10 uM treated for 3 hrs measured 40 hrs after drug washout", "format": "functional, organism-based", "method_in_brief": "(§3)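 HepG2 cells were infected with P. berghei NK65 sporozoites (5 × 10⁴/well) in the presence of compound. The compound-containing medium was removed 3 h after infection. Liver stages at 40 h p.i. were immunostained with MAb 2E6 and FITC secondary, then counted by fluorescence microscopy. At least three experiments, in duplicate.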"}, "[5]": {"system": "Plasmodium yoelii", "test": "Antimalarial activity against Plasmodium yoelii 17XNL infected in Swiss-Webster mouse liver assessed as prevention of appearance of blood-stage parasites at 50 mg/kg, ip administered first dose 15 mins before infection and second and third doses given 6 hrs and 12 hrs postinfection measured up to 22 days", "format": "functional, organism-based", "parameters": "dose 50 mg/kg", "method_in_brief": "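Female Swiss-Webster mice (6–8 weeks, n = 10) were given 50 mg/kg ip in PBS, or PBS alone. Doses were given 15 min before iv injection of P. yoelii 17XNL sporozoites (5 × 10³/mouse), then at 6 h and 12 h p.i. Blood-stage parasites were checked daily on Giemsa-stained smears for up to 3 weeks.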"}, "[6]": {"system": "Plasmodium berghei", "test": "Antimalarial activity against Plasmodium berghei NK65 infected in human HepG2 cells assessed as reduction of liver stage parasites level at 2 uM treated for 12 hrs measured 40 hrs after drug washout", "format": "functional, organism-based", "method_in_brief": "as §2"}, "[7]": {"system": "Plasmodium yoelii", "test": "Antimalarial activity against Plasmodium yoelii infected in Swiss-Webster mouse liver assessed as reduction of parasite burden at 50 mg/kg, ip administered 15 mins before infection measured up to 22 days relative to PBS treated group", "details": "route intraperitoneal"}, "[8]": {"system": "Plasmodium berghei", "test": "Antimalarial activity against Plasmodium berghei ANKA infected through mosquito bite in C57BL/6 mouse liver assessed as increase of average prepatent period at 50 mg/kg, ip administered first dose 15 mins before infection and second and third doses given 6 hrs and 12 hrs postinfection measured up to 22 days (reference value: 2.66 +/- 0.57 days)", "details": "route intraperitoneal"}, "[9]": {"system": "Plasmodium yoelii", "test": "Antimalarial activity against Plasmodium yoelii 17XNL infected in Swiss-Webster mouse liver assessed as reduction of parasite burden at 50 mg/kg, ip administered 15 mins before infection measured up to 22 days relative to PBS treated group", "format": "functional", "details": "route intraperitoneal"}, "[10]": {"system": "Plasmodium berghei", "test": "Antimalarial activity against Plasmodium berghei NK65 infected in human HepG2 cells assessed as inhibition of transformation of sporozoites into liver stage at 10 uM treated 3 hrs after infection measured 40 hrs after drug washout", "format": "functional, organism-based", "method_in_brief": "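Compound at 10 μM was added to HepG2 cultures 3 h after P. berghei NK65 sporozoite addition. Liver stages were detected at 40 h p.i. by MAb 2E6/FITC immunofluorescence and counted. Compared with untreated wells by t test. At least three experiments, in duplicate.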"}, "[11]": {"system": "Plasmodium yoelii", "test": "Antimalarial activity against Plasmodium yoelii 17XNL infected in Swiss-Webster mouse liver assessed as reduction liver-stage infection at 50 mg/kg, ip administered 15 mins before infection measured up to 22 days", "format": "functional, organism-based", "parameters": "dose 50 mg/kg", "method_in_brief": "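Female Swiss-Webster mice (6–8 weeks, n = 3) received one ip dose of 50 mg/kg in PBS, or PBS alone, before iv infection with P. yoelii 17XNL sporozoites (1 × 10⁴/mouse). The prepatent period was followed by daily Giemsa-stained blood smears.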"}, "[12]": {"system": "Plasmodium berghei", "test": "Antimalarial activity against PbPKG knockout Plasmodium berghei NK65 infected in human HepG2 cells assessed as reduction of liver stage parasites level treated for 3 hrs measured 40 hrs after drug washout", "format": "functional, organism-based"}, "[13]": {"system": "Plasmodium berghei", "test": "Antimalarial activity against Plasmodium berghei NK65 assessed as reduction of number of complex trails up to 10 uM relative to untreated control", "format": "functional", "parameters": "scale not given: the % may be the effect or the level left", "method_in_brief": "as §1"}, "[14]": {"system": "Plasmodium berghei", "test": "Antimalarial activity against PbPKG knockout Plasmodium berghei NK65 infected in human HepG2 cells assessed as reduction of liver stage parasites level treated before infection measured 40 hrs after drug washout", "format": "functional, organism-based"}, "[15]": {"system": "Plasmodium berghei", "test": "Antimalarial activity against Plasmodium berghei NK65 infected in human HepG2 cells assessed as reduction of liver stage parasites level at 2 uM treated for 3 hrs measured 40 hrs after drug washout", "format": "functional, organism-based", "method_in_brief": "as §3"}}, "note": "The source made the active and inactive calls. The rule behind the calls is not given here."}
{"smiles": "CN1CCC(c2cc(-c3ccncc3)c(-c3ccc(F)cc3)[nH]2)CC1", "values": [{"measurement": "inhibition", "setting": "[1]", "value": "inactive"}, {"measurement": "INH", "setting": "[2]", "value": ">1", "unit": "µM"}, {"measurement": "Activity", "setting": "[3]", "value": "Dose dependent effect"}, {"measurement": "inhibition", "setting": "[4]", "value": "Active"}, {"measurement": "Activity", "setting": "[5]", "value": "Active"}, {"measurement": "Activity", "setting": "[6]", "value": "Active"}, {"measurement": "fold change (FC)", "setting": "[7]", "value": ">1000"}, {"measurement": "Time", "setting": "[8]", "value": 5.33, "unit": "days"}, {"measurement": "fold change (FC)", "setting": "[9]", "value": ">1000"}, {"measurement": "inhibition", "setting": "[10]", "value": "inactive"}, {"measurement": "Activity", "setting": "[11]", "value": "Active"}, {"measurement": "Activity", "setting": "[12]", "value": "Active"}, {"measurement": "Activity", "setting": "[13]", "value": 50, "unit": "%"}, {"measurement": "Activity", "setting": "[14]", "value": "inactive"}, {"measurement": "Activity", "setting": "[15]", "value": "Active"}]}
